Assay results reported in ChEMBL document CHEMBL3351537, “Design, synthesis and biological evaluation of 4-fluoropyrrolidine-2-carbonitrile and octahydrocyclopenta[b]pyrrole-2-carbonitrile derivatives as dipeptidyl peptidase IV inhibitors” (Eur J Med Chem, 2014).
One block for each compound: values may come before it. Calls of active or inactive are those of the source. No cut-off for these calls is given here.

Tests used:
Dipeptidyl peptidase 2 = Dipeptidyl peptidase 2 (Homo sapiens, UniProt Q9UHL4); assay: Inhibition of DPP7 (unknown origin) expressed in baculovirus expression system using Nle-Pro-AMC as substrate by continuous fluorometric assay
Mus musculus [1] = assay: Reduction in glucose excursion in ICR mouse compound administered as single dose measured at 15 mins post dose by oral glucose tolerance test; format: functional, organism-based
In short: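 Fasted ICR mice (16 h) given a single oral dose, 5 or 15 mg/kg in 0.5% methylcellulose (10 mL/kg). Oral glucose challenge 2.5 g/kg given 30 min later. Blood glucose read at 0, 15, 30, 60, 90 and 120 min for AUC. Vehicle control included; mean ± SE, Student's t-test.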

[2] = Tmax in Sprague-Dawley rat at 50 mg/kg, po; format: ADME, organism-based; parameters: dose 50 mg/kg, route oral; conditions: in vivo
In short: (§1)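 SD rats dosed orally or intravenously. Blood sampled after dosing and spun to plasma. Plasma deproteinized with methanol containing internal standard, centrifuged, supernatant diluted in methanol and centrifuged again. Compound levels measured by LC/MS/MS. PK parameters were derived from these plasma concentrations.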

[3] = Cmax in Sprague-Dawley rat at 50 mg/kg, po; format: ADME, organism-based; parameters: dose 50 mg/kg, route oral; conditions: in vivo; in short: as §1
[4] = AUC (0 to t) in Sprague-Dawley rat at 50 mg/kg, po; format: ADME, organism-based; parameters: dose 50 mg/kg, route oral; conditions: plasma; in short: as §1
Rattus norvegicus [5] = assay: AUC (0 to infinity) in Sprague-Dawley rat at 50 mg/kg, po; format: ADME, organism-based, Plasma; parameters: time infinity, dose 50 mg/kg, route oral; conditions: in vivo; in short: as §1
[6] = Mean residence time in Sprague-Dawley rat at 50 mg/kg, po; format: ADME, organism-based; parameters: dose 50 mg/kg, route oral; conditions: in vivo; in short: as §1
[7] = Half life in Sprague-Dawley rat at 50 mg/kg, po; format: ADME, organism-based; parameters: dose 50 mg/kg, route oral; conditions: in vivo; in short: as §1
Rattus norvegicus [8] = assay: Oral bioavailability in Sprague-Dawley rat at 50 mg/kg; format: ADME, organism-based; conditions: in vivo; in short: as §1
[9] = Tmax in Sprague-Dawley rat at 20 mg/kg, iv; format: ADME, organism-based; parameters: dose 20 mg/kg, route intravenous; conditions: in vivo; in short: as §1
[10] = Cmax in Sprague-Dawley rat at 20 mg/kg, iv; format: ADME, organism-based; parameters: dose 20 mg/kg, route intravenous; conditions: in vivo; in short: as §1
[11] = AUC (0 to t) in Sprague-Dawley rat at 20 mg/kg, iv; format: ADME, organism-based; parameters: dose 20 mg/kg, route intravenous; conditions: plasma; in short: as §1
Rattus norvegicus [12] = assay: AUC (0 to infinity) in Sprague-Dawley rat at 20 mg/kg, iv; format: ADME, organism-based, Plasma; parameters: dose 20 mg/kg, route intravenous, time infinity; conditions: in vivo; in short: as §1
[13] = Mean residence time in Sprague-Dawley rat at 20 mg/kg, iv; format: ADME, organism-based; parameters: dose 20 mg/kg, route intravenous; conditions: in vivo; in short: as §1
[14] = Half life in Sprague-Dawley rat at 20 mg/kg, iv; format: ADME, organism-based; parameters: dose 20 mg/kg, route intravenous; conditions: in vivo; in short: as §1
Rattus norvegicus [15] = assay: Apparent clearance in Sprague-Dawley rat at 20 mg/kg, iv; format: ADME, organism-based; parameters: dose 20 mg/kg, route intravenous; conditions: in vivo; in short: as §1
[16] = target: T1, Voltage-gated inwardly rectifying potassium channel KCNH2 (Homo sapiens, UniProt Q12809); assay: Inhibition of human ERG expressed in CHO cells after 20 mins by patch clamp assay; format: cell-based
[17] = target: T1, Voltage-gated inwardly rectifying potassium channel KCNH2; assay: Inhibition of human ERG expressed in CHO cells after 20 mins by thallium assay; format: cell-based
In short: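 CHO-hERG-ZG cells grown with 100 μg/mL G418 and 100 μg/mL hygromycin B, then seeded and incubated 16–18 h at 37 °C. Cells held in loading buffer 90 min in the dark at RT, switched to assay buffer, and exposed to compound 20 min in the dark at RT. FluxOR thallium flux read on FDSS: baseline to 10 s, stimulus buffer added at 10 s, recording to 180 s.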

Cytochrome P450 3A4 = Cytochrome P450 3A4 (Homo sapiens, UniProt P08684); assay: Inhibition of CYP3A4 (unknown origin); format: ADME
Cytochrome P450 2C9 = Cytochrome P450 2C9 (Homo sapiens, UniProt P11712); assay: Inhibition of CYP2C9 (unknown origin); format: ADME
Dipeptidyl peptidase 4 = Dipeptidyl peptidase 4 (Homo sapiens, UniProt P27487); assay: Inhibition of human recombinant DPP4 expressed in baculovirus expression system using Ala-Pro-AMC as substrate by continuous fluorometric assay
Dipeptidyl peptidase 8 = Dipeptidyl peptidase 8 (Homo sapiens, UniProt Q6V1X1); assay: Inhibition of DPP8 (unknown origin) expressed in baculovirus expression system using Ala-Pro-AMC as substrate by continuous fluorometric assay
Dipeptidyl peptidase 9 = Dipeptidyl peptidase 9 (Homo sapiens, UniProt Q86TI2); assay: Inhibition of DPP9 (unknown origin) expressed in baculovirus expression system using Ala-Pro-AMC as substrate by continuous fluorometric assay
Prolyl endopeptidase FAP = target: T2, Prolyl endopeptidase FAP (Homo sapiens, UniProt Q12884); assay: Inhibition of FAP (unknown origin) expressed in baculovirus expression system using Nle-Pro-AMC as substrate by continuous fluorometric assay
T2 sequence (Q12884 whole entry): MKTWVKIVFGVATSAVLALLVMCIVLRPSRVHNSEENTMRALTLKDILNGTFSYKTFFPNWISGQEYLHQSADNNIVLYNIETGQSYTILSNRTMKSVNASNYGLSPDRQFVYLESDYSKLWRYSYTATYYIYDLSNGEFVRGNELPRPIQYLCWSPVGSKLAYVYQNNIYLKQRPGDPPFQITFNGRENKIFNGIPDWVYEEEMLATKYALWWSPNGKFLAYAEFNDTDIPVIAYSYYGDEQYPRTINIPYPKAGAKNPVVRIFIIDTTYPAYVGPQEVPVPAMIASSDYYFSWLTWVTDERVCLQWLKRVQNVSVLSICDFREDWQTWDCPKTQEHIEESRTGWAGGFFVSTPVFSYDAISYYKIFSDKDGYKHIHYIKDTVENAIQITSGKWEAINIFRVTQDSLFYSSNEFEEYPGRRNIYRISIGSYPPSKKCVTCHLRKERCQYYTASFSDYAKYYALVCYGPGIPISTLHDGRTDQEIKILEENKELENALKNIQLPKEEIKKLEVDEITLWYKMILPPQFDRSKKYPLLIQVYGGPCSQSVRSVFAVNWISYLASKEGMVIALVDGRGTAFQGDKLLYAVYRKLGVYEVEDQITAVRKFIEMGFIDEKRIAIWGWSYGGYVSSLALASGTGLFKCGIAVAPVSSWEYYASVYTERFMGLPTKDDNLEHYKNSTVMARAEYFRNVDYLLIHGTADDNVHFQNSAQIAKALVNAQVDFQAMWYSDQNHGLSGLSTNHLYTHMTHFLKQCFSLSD

Mus musculus [18] = assay: Reduction in fasting blood glucose level in C57BKS db/db mouse at 15 mg/kg/day, po (Rvb =23.0 +/- 1.0 mM); format: functional
Mus musculus [19] = assay: Reduction in plasma triglyceride content in C57BKS db/db mouse at 15 mg/kg/day, po (reference value: 1.01 +/- 0.09 mM); format: functional
Mus musculus [20] = assay: Reduction in free fatty acid in C57BKS db/db mouse at 15 mg/kg/day, po (reference value: 1.46 +/- 0.10 mM); format: functional
Mus musculus [21] = assay: Reduction in random blood glucose level in C57BKS db/db mouse at 15 mg/kg/day, po (Rvb =23.3 +/- 1.0 mM); format: functional
Mus musculus [22] = assay: Reduction in total cholesterol content in C57BKS db/db mouse at 15 mg/kg/day, po; format: functional, organism-based

T1 sequence (Q12809 whole entry): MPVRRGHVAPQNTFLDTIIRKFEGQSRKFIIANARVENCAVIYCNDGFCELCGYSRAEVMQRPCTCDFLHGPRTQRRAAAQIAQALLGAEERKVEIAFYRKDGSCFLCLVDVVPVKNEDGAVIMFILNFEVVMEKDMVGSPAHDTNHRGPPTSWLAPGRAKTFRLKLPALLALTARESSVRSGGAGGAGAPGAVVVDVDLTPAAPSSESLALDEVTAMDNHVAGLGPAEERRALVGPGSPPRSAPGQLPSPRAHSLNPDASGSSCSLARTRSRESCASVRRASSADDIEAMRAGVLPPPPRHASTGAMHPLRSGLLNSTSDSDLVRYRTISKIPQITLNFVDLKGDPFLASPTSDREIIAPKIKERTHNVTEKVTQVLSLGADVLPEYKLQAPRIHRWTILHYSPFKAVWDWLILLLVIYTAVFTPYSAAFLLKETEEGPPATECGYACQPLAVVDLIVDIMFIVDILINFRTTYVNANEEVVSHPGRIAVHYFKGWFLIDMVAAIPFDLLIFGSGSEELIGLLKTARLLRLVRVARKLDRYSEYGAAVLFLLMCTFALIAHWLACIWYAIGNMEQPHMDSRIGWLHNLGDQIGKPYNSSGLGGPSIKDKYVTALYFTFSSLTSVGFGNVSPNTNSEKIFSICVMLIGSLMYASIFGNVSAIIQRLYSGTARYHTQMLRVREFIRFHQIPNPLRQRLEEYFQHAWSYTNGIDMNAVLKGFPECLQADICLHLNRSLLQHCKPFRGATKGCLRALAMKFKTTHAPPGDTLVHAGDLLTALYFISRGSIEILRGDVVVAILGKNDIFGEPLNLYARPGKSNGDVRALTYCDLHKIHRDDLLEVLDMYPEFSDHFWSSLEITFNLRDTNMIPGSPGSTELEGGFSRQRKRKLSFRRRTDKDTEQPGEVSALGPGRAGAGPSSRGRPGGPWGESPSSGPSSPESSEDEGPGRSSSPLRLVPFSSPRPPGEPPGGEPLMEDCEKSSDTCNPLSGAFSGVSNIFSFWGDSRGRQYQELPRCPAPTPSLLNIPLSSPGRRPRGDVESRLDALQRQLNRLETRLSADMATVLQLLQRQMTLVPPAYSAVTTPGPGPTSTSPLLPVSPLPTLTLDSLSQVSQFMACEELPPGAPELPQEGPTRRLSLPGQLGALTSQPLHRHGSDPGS
Sequence of Dipeptidyl peptidase 4 (P27487 whole entry): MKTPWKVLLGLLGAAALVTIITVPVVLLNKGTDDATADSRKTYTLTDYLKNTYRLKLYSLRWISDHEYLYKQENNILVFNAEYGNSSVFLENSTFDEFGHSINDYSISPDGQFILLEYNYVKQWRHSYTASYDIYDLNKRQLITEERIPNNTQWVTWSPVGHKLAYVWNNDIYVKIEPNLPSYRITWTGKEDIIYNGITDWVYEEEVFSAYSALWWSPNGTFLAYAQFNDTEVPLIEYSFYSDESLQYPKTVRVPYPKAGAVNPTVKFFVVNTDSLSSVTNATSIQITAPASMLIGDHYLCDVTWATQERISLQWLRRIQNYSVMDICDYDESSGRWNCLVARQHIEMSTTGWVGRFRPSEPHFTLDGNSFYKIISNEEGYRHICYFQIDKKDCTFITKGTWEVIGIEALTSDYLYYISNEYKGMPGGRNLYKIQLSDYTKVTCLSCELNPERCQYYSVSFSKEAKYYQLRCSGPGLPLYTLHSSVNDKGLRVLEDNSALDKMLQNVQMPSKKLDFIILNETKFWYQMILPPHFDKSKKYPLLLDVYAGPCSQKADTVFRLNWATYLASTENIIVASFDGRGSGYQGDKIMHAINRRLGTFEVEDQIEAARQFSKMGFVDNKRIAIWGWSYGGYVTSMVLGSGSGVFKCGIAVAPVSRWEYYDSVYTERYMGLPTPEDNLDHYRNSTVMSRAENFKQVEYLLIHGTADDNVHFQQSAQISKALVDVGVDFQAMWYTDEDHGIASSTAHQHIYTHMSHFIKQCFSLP
Sequence of Dipeptidyl peptidase 9 (Q86TI2 whole entry): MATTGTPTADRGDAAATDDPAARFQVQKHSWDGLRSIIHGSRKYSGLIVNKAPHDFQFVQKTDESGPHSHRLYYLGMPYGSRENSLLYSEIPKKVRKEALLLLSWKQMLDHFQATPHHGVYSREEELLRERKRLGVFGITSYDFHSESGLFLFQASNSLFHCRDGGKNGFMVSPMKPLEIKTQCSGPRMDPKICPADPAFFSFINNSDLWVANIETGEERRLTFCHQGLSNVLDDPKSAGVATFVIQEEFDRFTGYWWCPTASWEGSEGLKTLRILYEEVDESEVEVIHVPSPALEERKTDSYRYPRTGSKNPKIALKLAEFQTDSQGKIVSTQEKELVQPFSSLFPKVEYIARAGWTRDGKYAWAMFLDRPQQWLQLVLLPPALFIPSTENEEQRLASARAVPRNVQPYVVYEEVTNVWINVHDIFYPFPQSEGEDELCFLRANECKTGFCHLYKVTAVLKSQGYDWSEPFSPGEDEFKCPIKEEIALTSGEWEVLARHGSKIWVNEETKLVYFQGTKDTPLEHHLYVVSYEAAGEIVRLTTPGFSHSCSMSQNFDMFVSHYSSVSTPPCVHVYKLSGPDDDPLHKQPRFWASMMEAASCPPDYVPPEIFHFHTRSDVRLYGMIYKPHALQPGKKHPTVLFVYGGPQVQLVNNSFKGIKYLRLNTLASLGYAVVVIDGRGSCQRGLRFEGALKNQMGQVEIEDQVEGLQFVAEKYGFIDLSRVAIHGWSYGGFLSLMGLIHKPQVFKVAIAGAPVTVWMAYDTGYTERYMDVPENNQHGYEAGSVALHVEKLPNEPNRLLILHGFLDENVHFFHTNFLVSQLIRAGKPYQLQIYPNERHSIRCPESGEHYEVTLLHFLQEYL
Sequence of Cytochrome P450 3A4 (P08684 whole entry): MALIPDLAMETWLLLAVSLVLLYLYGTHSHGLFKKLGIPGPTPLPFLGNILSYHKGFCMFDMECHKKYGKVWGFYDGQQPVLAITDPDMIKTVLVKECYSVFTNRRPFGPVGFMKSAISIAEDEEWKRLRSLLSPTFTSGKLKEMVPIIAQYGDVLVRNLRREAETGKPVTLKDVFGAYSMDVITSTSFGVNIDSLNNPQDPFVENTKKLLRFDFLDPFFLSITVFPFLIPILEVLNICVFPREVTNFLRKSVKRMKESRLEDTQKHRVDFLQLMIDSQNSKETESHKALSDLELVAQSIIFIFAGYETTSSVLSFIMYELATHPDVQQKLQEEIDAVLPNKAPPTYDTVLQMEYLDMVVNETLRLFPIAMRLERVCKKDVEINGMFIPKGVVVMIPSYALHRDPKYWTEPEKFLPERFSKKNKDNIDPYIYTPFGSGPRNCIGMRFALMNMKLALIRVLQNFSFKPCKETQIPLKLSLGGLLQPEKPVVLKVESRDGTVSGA
Sequence of Cytochrome P450 2C9 (P11712 whole entry): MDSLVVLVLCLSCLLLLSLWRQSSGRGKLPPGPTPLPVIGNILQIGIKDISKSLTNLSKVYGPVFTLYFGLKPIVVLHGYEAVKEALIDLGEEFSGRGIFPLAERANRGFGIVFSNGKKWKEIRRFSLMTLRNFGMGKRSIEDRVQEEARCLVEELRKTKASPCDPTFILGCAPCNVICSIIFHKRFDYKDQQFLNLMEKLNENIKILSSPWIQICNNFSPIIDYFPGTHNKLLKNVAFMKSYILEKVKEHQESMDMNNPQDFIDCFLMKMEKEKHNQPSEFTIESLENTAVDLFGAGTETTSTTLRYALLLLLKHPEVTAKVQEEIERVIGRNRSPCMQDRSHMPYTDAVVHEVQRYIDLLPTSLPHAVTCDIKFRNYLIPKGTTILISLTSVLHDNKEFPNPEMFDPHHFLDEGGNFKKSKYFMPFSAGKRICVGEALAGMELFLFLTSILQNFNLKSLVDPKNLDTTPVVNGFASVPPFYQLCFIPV
Sequence of Dipeptidyl peptidase 8 (Q6V1X1 whole entry): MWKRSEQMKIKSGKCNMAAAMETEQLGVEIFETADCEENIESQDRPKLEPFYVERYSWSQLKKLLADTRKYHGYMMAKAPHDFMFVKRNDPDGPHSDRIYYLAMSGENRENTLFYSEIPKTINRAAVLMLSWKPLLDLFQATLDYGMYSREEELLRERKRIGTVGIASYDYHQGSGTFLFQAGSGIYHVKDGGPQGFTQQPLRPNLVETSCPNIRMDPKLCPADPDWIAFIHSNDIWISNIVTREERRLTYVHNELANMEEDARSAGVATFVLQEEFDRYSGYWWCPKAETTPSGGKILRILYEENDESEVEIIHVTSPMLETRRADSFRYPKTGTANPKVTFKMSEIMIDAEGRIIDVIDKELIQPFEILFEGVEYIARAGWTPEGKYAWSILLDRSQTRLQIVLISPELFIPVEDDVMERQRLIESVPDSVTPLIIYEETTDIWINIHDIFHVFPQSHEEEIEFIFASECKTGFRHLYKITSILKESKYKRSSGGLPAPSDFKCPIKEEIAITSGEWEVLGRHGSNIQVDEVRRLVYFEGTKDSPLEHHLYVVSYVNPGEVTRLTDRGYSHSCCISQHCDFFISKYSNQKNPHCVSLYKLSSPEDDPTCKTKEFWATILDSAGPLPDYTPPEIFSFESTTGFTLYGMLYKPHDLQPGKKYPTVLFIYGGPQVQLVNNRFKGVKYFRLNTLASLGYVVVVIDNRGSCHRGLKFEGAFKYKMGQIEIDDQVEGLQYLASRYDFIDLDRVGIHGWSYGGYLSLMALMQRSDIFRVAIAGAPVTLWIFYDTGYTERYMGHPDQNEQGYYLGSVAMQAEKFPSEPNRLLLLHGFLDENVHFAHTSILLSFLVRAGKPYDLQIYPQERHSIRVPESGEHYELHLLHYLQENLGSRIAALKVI

SMILES: N#C[C@@H]1C[C@H](F)CN1C(=O)C[C@H](N)Cc1ccccc1
- IC50 (Dipeptidyl peptidase 2): Not Active

SMILES: N#C[C@@H]1C[C@H](F)CN1C(=O)C[C@H](N)Cc1cc(F)c(F)cc1F
- Activity (Mus musculus [1]): Dose-dependent effect
- Tmax [2]: 0.3 h
- Cmax [3]: 2690 ng/mL
- AUC(0-t) [4]: 8840 ng·h/mL
- AUC (Rattus norvegicus [5]): 8935 ng·h/mL
- MRT [6]: 3.03 h
- half-life [7]: 2.03 h
- F (Rattus norvegicus [8]): 53.2%
- Tmax [9]: 0.3 h
- Cmax [10]: 2710 ng/mL
- AUC(0-t) [11]: 5840 ng·h/mL
- AUC (Rattus norvegicus [12]): 5870 ng/mL.hr
- MRT [13]: 2.93 h
- half-life [14]: 2.33 h
- CL(app) (Rattus norvegicus [15]): 57 mL/min/kg
- IC50 [16]: > 40 µM
- IC50 [17]: 97.7 µM
- IC50 (Cytochrome P450 3A4): 56.5 µM
- IC50 (Cytochrome P450 2C9): Not Active

SMILES: N#C[C@@H]1C[C@H](F)CN1C(=O)C[C@H](N)Cc1ccc(F)cc1
- IC50 (Dipeptidyl peptidase 2; read-out: IC50): 193 µM

SMILES: N#C[C@@H]1CCCN1C(=O)CNC12CC3CC(CC(O)(C3)C1)C2 [VILDAGLIPTIN]
- Activity (Mus musculus [18]): 18.5 mM
- Activity (Mus musculus [19]): 0.75 mM
- Activity (Mus musculus [20]): 1.07 mEq/L
- Activity (Mus musculus [21]): 22.2 mM
- Activity (Mus musculus [22]): inactive

SMILES: N#C[C@@H]1C[C@@H]2CCC[C@@H]2N1C(=O)C[C@H](N)Cc1ccccc1Cl
- IC50 (Dipeptidyl peptidase 2): Not Active

The remaining lines, values ahead:

- IC50 (Dipeptidyl peptidase 4): Not Active
SMILES: COc1ccc(C[C@@H](N)CC(=O)N2[C@H](C#N)C[C@@H]3CCC[C@@H]32)cc1

- IC50 (Dipeptidyl peptidase 2): Not Active
- IC50 (Dipeptidyl peptidase 8): Not Active
- IC50 (Dipeptidyl peptidase 9): 108 µM
- IC50 (Prolyl endopeptidase FAP): Not Active
SMILES: N#C[C@@H]1C[C@@H]2CCC[C@@H]2N1C(=O)C[C@H](N)Cc1ccccc1
